The record followed here is ChEMBL document CHEMBL1131380, “Clarification of the binding mode of teleocidin and benzolactams to the Cys2 domain of protein kinase Cdelta by synthesis of hydrophobically modified, teleocidin-mimicking benzolactams and computational docking simulation” (J Med Chem, 1998).

As usually defined, the Ki is a measure of affinity in units of concentration, obtained from inhibition or displacement. As usually defined, the EC50 is the concentration that produces a half-maximal response. Low values mean higher potency in that assay, high ones lower potency in that assay.

Structures are written as SMILES. Some results are limits rather than exact numbers.

Experiment [1] addresses Protein kinase C delta type (Homo sapiens, UniProt Q05655). The experiment is described as follows: Displacement of [3H]PDBu from recombinant Protein kinase C delta. The essentials: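 Competitive binding of [3H]PDBu (Kd 2.9 nM) to recombinant PKCδ. Ki derived from the IC50 of the binding curve. Number of repetitions given per compound.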
The test system of experiment [2] is HL-60. The experiment is described as follows: Effective concentration against monocytes of HL-60 cells growth inhibition. The following applies: Homo sapiens. The class given is functional, cell-based. The method, boiled down: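 HL-60 cells grown in RPMI1640 with 5% FBS (not delipidized), penicillin G and streptomycin, at 37 °C in humidified 5% CO2. Compounds taken from 2 mM ethanol stocks, with final ethanol below 0.5%. Cells seeded at about 8 × 10⁴ cells/mL and counted after 4 days. EC50 for growth inhibition.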

In experiment [3] the test system is HL-60. The experiment in a line: Effective concentration against HL-60 cell differentiation. Type of experiment: functional, cell-based. Particulars: Homo sapiens.

Protein kinase C delta type, sequence (Q05655 whole entry): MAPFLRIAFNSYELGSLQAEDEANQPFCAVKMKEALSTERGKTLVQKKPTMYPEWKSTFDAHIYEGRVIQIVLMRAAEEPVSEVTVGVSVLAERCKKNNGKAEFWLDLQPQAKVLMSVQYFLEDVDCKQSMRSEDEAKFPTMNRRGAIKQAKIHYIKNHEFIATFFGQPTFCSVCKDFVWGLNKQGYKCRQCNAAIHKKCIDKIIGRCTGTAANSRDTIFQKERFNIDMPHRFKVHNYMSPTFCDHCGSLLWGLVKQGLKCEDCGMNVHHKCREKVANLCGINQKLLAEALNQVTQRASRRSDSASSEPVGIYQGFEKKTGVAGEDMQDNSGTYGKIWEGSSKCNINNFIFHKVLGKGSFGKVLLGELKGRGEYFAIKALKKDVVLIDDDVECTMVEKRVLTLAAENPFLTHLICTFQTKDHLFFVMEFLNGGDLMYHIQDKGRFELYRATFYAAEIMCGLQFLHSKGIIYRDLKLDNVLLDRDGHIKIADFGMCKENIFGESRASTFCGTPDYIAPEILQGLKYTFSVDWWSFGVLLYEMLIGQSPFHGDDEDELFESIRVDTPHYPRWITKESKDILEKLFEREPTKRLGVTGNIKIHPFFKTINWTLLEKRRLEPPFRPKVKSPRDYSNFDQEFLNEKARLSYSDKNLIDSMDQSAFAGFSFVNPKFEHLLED

For `CC(C)[C@H]1C(=O)N[C@H](CO)Cc2ccccc2N1C`, in experiment [1], the Ki is 1700 nM. This compound also returned an EC50 in the experiment on HL-60 [2] greater than 1000 nM. In the case of `CCCCCCCCCCc1ccc2c(c1)C[C@@H](CO)NC(=O)[C@H](C(C)C)N2C`, the Ki in experiment [1] is 32 nM. For the compound `CC(C)[C@H]1C(=O)N[C@H](CO)Cc2cc3c(cc2N1C)C1(CCC3)CCC(C)(C)CC1`, in experiment [1], the Ki amounted to 14 nM. The EC50 with HL-60 [3] is 20 nM. On the same counts, the results for `CC(C)[C@H]1C(=O)N[C@H](CO)Cc2cc3c(cc2N1C)C1(CCCCC1)CCC3` are 19 nM and 70 nM. For the compound `CCCCCCCCCCc1ccc2c(c1)N(C)[C@@H](C(C)C)C(=O)N[C@H](CO)C2`, in experiment [1], the Ki turned out to be 5.9 nM. Still for that read-out and setting: the same measure for `CC(C)[C@H]1C(=O)N[C@H](CO)Cc2cc3c(cc2N1C)C(C)(C)CCC3(C)C`: 5100 nM.

For `CC(C)[C@H]1C(=O)N[C@H](CO)Cc2cc3c(cc2N1C)CCCC3(C)C`, the inhibition constant Ki in experiment [1] stood at 1700 nM. Moreover, in the experiment with HL-60 [3], the EC50 came to 7000 nM. As for `CCCCCCCCCCC1C(=O)N[C@H](CO)Cc2ccccc2N1C` (stereo partly drawn), the Ki in experiment [1] was found to be 3 nM. The same compound came in with an EC50 in the experiment with HL-60 [3] of 200 nM. As to `CC(C)[C@H]1C(=O)N[C@H](CO)Cc2cc3c(cc2N1C)C(C)(C)CCC3`, the Ki in experiment [1] turned out to be 65 nM. `C=C[C@@]1(C)CC[C@](C)(C(C)C)c2cc3c4c(c[nH]c4c21)C[C@@H](CO)NC(=O)[C@H](C(C)C)N3C`: in experiment [1], the Ki is 0.32 nM. Moreover, in the experiment on HL-60 [2], the EC50 amounted to 5 nM. On the same counts, the results for `CC(C)[C@H]1C(=O)N[C@H](CO)Cc2c[nH]c3cccc(c23)N1C` [INDOLACTUM] are 80 nM and 5 nM.
